Assay results published in ChEMBL document CHEMBL1127326, “Antitumor agents. 148. Synthesis and biological evaluation of novel 4 beta-amino derivatives of etoposide with better pharmacological profiles” (1994).
Where “and” joins values, the source holds several entries; their conditions need not be identical. Equal entries are not always repeated.

Key:
Tumor Cell line [1] = assay: Drug molar concentration required to inhibit 50% of human tumor cell growth; assay type: functional
Outline: (§1)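 NCI panel of 54 human tumor lines from eight cancer types, mostly seeded at 20 000 cells/well. Cells were preincubated 24 h without drug, then exposed to five 10-fold dilutions for 48 h, fixed and stained with sulforhodamine B, and read spectrophotometrically. Versus control, GI50 (50% growth inhibition), TGI (0% growth) and LC50 (−50% growth) were calculated; mean graph midpoints average all lines.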

KB [2] = assay: Cytotoxicity against KB cells after a 3 day incubation; assay type: functional, Homo sapiens; settings: read-out: ID50 (the source's name)
Outline: (§2)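 KB cells (parental ATCC line and resistant variants) exposed to drug at five concentrations […] for 3 days. ID50 is the concentration giving 50% reduction in cell number, derived from the degree of inhibition at the five concentrations.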

Tumor Cell line [3] = assay: Drug concentration required to inhibit total cell growth; assay type: functional, Homo sapiens; settings: read-out: Log TGI (converted); outline: as §1
[4] = target: DNA topoisomerase II (Homo sapiens) (UniProt P11388+Q02880); assay: 50% inhibition of human DNA topoisomerase II; assay type: protein assay
Nucleic Acid = assay: Percentage inhibition of cellular protein-DNA complex formation; assay type: functional; settings: Homo sapiens
Tumor Cell line [5] = assay: Inhibition of human tumor cell growth; assay type: functional; outline: as §1
KB [6] = assay: 50% reduction in the number of KB 7D (topoisomerase II, aMDR) resistant variant; assay type: functional, Homo sapiens; settings: Homo sapiens, KB; read-out: ID50 (the source's name); outline: as §2
KB [7] = assay: 50% reduction in the number of KB ATCC cells; assay type: functional; settings: Homo sapiens, read-out: ID50 (the source's name); outline: as §2
KB [8] = assay: 50% reduction in the number of KB V20C resistant variant; assay type: functional, Homo sapiens; settings: Homo sapiens, KB; read-out: ID50 (the source's name); outline: as §2

Structure (SMILES) | GI50 (Tumor Cell line [1]; Homo sapiens, Tumor Cell line) [µM] | IC50 (KB [2]; Homo sapiens, KB, 72 h) [µM] | TGI (Tumor Cell line [3]) [µM] | Complex formation (Nucleic Acid) | further results
COc1cc([C@@H]2c3cc4c(cc3[C@@H](Nc3ccc(C(=O)O)cc3)[C@H]3COC(=O)[C@H]23)OCO4)cc(OC)c1O | 8.51 | > 4 | 15.8 |  | 
COc1cc([C@@H]2c3cc4c(cc3[C@@H](NCCN3CCOCC3)[C@H]3COC(=O)[C@H]23)OCO4)cc(OC)c1O |  |  | 11.5 |  | GI50 (Tumor Cell line [1]): 1.82 µM; IC50 (KB [2]): 2 µM
COc1cc([C@@H]2c3cc4c(cc3[C@@H](NCCN(C)C)[C@H]3COC(=O)[C@H]23)OCO4)cc(OC)c1O |  |  |  | 203% and 183% | ID50 [4]: 25 µM
CCOC(=O)N1CCC(N[C@@H]2c3cc4c(cc3[C@@H](c3cc(OC)c(O)c(OC)c3)[C@H]3C(=O)OC[C@@H]32)OCO4)CC1 | 1.35 | 0.74 |  |  | TGI (Tumor Cell line [3]; Homo sapiens, Tumor Cell line): 7.76 µM
COc1cc([C@@H]2c3cc4c(cc3[C@@H](O[C@@H]3O[C@@H]5CO[C@@H](C)O[C@H]5[C@H](O)[C@H]3O)[C@H]3COC(=O)[C@H]23)OCO4)cc(OC)c1O [ETOPOSIDE] |  | 0.2 |  | 100% | GI50 (Tumor Cell line [5]): 83.2 µM; IC50 (KB [6]): 18 µM; IC50 (KB [7]): 0.32 µM; IC50 (KB [8]): 2.3 µM
